We go through 8 molecules from ChEMBL document CHEMBL1123361, “Syntheses and beta-adrenergic agonist and antiaggregatory properties of N-substituted trimetoquinol analogues” (J Med Chem, 1986).

Each structure is given as a SMILES string.

In test [1] the target is Beta-1 adrenergic receptor (Cavia porcellus) (UniProt B0FL73).
Test [2] has as its target Beta-2 adrenergic receptor (Cavia porcellus) (UniProt Q8K4Z4).
The species named for test [3] is Homo sapiens. The test is described as follows: Compound was evaluated for the secretion of [14C]- Serotonin (Antisecretory activity). Type of test: functional. Put shortly: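 [14C]serotonin release measured in the same U46619-challenged washed human platelet samples as aggregation: supernatant radioactivity after 10000g 30 s spin, scintillation counting, relative to total after lysis; net U46619-evoked release as % of total; IC50 from % inhibition of maximal release vs log concentration; mean ± SEM, ≥3 preparations.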

Test [4] is filed under the species Homo sapiens. The experiment in a line: Compound was evaluated for the inhibition of U-46,619-induced human platelet aggregation (Antiaggregatory activity). Type of test: functional. Put shortly: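 Washed human platelets (ACD blood from aspirin-free donors, apyrase-washed, resuspended in calcium-containing modified Tyrode's pH 7.4, 3×10^8/mL) preincubated with vehicle or drug 3 min at 37 °C, then challenged with the minimum U46619 dose (0.8-2.0 μM) giving maximal irreversible aggregation; turbidometric readout ≥2 min; IC50 from % inhibition vs log concentration plots; mean ± SEM, 3-4 donors.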

Chain of Beta-2 adrenergic receptor (Cavia porcellus) (Q8K4Z4 whole entry, looked up): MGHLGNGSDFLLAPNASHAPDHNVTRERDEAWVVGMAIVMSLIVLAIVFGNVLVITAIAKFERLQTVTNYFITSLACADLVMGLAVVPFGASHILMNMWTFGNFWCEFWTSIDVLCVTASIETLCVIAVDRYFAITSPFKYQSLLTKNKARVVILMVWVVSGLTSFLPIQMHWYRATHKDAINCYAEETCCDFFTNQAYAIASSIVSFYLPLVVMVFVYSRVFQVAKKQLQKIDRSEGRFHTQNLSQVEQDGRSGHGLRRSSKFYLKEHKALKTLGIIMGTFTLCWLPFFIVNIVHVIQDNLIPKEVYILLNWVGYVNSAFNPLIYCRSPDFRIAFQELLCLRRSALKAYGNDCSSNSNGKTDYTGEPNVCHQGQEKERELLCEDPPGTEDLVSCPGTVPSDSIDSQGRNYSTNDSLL
Chain of Beta-1 adrenergic receptor (Cavia porcellus) (B0FL73 1-467): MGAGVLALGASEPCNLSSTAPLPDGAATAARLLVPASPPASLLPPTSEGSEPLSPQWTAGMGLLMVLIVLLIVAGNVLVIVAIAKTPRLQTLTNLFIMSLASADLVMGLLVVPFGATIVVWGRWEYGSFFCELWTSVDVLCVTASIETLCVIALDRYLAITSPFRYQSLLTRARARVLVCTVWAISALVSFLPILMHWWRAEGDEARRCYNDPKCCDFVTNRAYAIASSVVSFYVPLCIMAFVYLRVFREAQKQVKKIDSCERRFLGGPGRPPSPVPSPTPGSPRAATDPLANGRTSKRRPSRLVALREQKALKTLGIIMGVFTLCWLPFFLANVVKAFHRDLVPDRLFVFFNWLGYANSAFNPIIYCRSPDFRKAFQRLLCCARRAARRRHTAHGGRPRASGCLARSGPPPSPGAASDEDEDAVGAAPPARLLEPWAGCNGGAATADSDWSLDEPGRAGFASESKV

Turning to `COc1cc(CC2c3cc(O)c(O)cc3CCN2Cc2ccccc2)cc(OC)c1OC` (stereo not drawn), the pD2 in test [1] was 4.34; in test [2] it was 5.34. In addition, the IC50 (commonly the concentration that inhibits the measured activity by half) is 96.5 µM in test [3] and 21.2 µM in test [4].
On to `COc1cc(CC2c3cc(O)c(O)cc3CCN2CCCl)cc(OC)c1OC` (stereo not drawn), for which the pD2 in test [1] stood at 4.88; in test [2] it was 5.34. Moreover, the values for the IC50 in test [3] and in test [4] were 162 µM and 86.6 µM, respectively.
Regarding `COc1cc(CC2c3cc(O)c(O)cc3CCN2C)cc(OC)c1OC` (stereo not drawn), the values for the pD2 in test [1] and in test [2] were 5.89 and 6.05, respectively.
Turning to `COc1cc(C[C@H]2NCCc3cc(O)c(O)cc32)cc(OC)c1OC`, the pD2 in test [1] is 5.58; in test [2], 5.63. In addition, the IC50 in test [3] was 0.55 µM; in test [4] it was 0.71 µM.
Taken in the same sequence, the figures for `COc1cc(CC2c3cc(O)c(O)cc3CCN2CCO)cc(OC)c1OC` (stereo not drawn) were 5.35, 5.73, 116 µM and 71.6 µM.
Take `COc1cc(CC2c3cc4c(cc3CCN2CCCl)OS(=O)O4)cc(OC)c1OC` (stereo not drawn): the figures for the pD2 in test [1] and in test [2] were 5.24 and 5.58, respectively. Also, the IC50 in test [3] came out at 166 µM; in test [4], 64.2 µM.
For the molecule `COc1cc(CC2NCCc3cc(O)c(O)cc32)cc(OC)c1OC` (stereo not drawn), the pD2 was determined as 7.1 in test [1] and 6.96 in test [2].
With `COc1cc(C[C@@H]2NCCc3cc(O)c(O)cc32)cc(OC)c1OC`, the figures for the pD2 in test [1] and in test [2] were 7.26 and 7.23, respectively. Also, the IC50 in test [3] worked out at 24.5 µM; in test [4] it was 19.3 µM.
